Bioassay records as filed in PubChem BioAssay.
CCR6 antagonist = antagonists of human CCR6 receptor; inhibition, % at 20 µM; P51684; 340,000 tested, 0.49% active; CHO-K1 CCR6 PathHunter beta-arrestin, luminescence, CCL20-stimulated; AID 493098;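 active means compounds whose inhibition of the agonist-driven luminescence signal at 20 µM reaches about 50%, limit read from the data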;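 further: cells stimulated with CCL20 at 14 nM final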
APJ antagonist = blocks the human apelin receptor APJ; P35414; CHO-K1 APJ beta-arrestin complementation, luminescence; inhibition, % at 20 µM; 330,000 tested, 0.32% active;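 active means inhibition above about 40% at 20 µM, limit read from the data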;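 further: cells challenged with 10 nM apelin-13 agonist together with compound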
DAGLB inhibitor = blocks human DAGLB lipase activity; Q8NCG7; inhibition, % at 5.17 µM; AID 504411; 340,000 tested, 0.059% active; HEK293T DAGLB membrane lysate, EnzChek fluorogenic substrate; in the data active means inhibition above about 34%
iPSC survival up = hiPSC single-cell survival enhancement | ATPlite luminescence; 100% = ROCK inhibitor wells, 0% = DMSO | survival enhancement, % at 20 µM | AID 602274 | 360,000 tested, 0.044% active; in the data active means survival enhancement above about 18%;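 further: cells exposed to compounds for 16 hours before the ATP read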
CXCR6 block = blocks human CXCR6 beta-arrestin recruitment | 360,000 tested, 0.36% active | AID 602244 | CHO-K1 PathHunter CXCR6 beta-arrestin, luminescence | inhibition, % at 20 µM; in the data active means inhibition above about 34%, passing the limit was not always enough;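 further: antagonist mode with CXCL16 agonist at 10 nM final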
Target sequence (O00574 whole entry, looked up): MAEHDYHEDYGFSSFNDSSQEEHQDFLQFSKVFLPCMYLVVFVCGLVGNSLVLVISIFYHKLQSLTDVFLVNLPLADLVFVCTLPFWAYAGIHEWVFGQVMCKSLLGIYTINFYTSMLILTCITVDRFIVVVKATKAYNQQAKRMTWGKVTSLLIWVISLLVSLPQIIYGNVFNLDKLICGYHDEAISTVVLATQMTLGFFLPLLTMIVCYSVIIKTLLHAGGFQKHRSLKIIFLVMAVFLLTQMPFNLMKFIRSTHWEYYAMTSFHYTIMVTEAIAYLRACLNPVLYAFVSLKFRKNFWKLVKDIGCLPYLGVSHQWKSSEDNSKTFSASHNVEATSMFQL
APJ ag = activates the human apelin receptor APJ. CHO-K1 APJ PathHunter beta-arrestin, luminescence; 0% DMSO wells, 100% apelin. activation, % at 20 µM. 330,000 tested, 0.11% active. AID 2520. P35414;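 active means activation more than six SD over the plate average, tested at 20 µM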
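Test system – PathHunter CHO-K1 APJ (AGTRL-1) beta-arrestin reporter cells · Input – 1000 cells/well · Compound – single test compound dose, 20 µM final, 1% DMSO · Times – compound stimulation 90 min at 25 °C, detection 60 min · Technique – beta-gal luminescence · Read-out basis – APJ–arrestin association signal · Control set – negative DMSO alone, positive Apelin-13 at 10 nM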
CXCR6 confirm = confirmation of human CXCR6 receptor antagonists | shares compounds with CXCR6 block | CHO-K1 CXCR6 PathHunter beta-arrestin, luminescence | inhibition, % at 20 µM | 700 tested, 65% active | AID 602409;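 active means mean inhibition over four retests above 40%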;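 further: receptor stimulated with 10 nM CXCL16 agonist; beta-galactosidase fragment complementation upon beta-arrestin recruitment to receptor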
A number is an active result; – = inactive; · = not tested or not shown. A selection: hits, their analogues and other compounds. The true share with any hit is near 0.86%.

SMILES | CCR6 antagonist | APJ antagonist | DAGLB inhibitor | iPSC survival up | CXCR6 block | APJ ag | CXCR6 confirm
COc1ccc(/C=C(/C(=O)c2cccs2)N2C=CC=CC2=C(C#N)C#N)cc1 | 84 | · | – | – | 62 | · | 57
O=C1NC[C@H](CCCCN2C[C@H](Cc3ccccc3)N(CCc3ccccc3)C(=O)C2=O)N(CCc2ccc(O)cc2)C1=O | · | · | · | – | – | · | ·
CC1=CC(C)(C)N2C(=O)C(=Nc3ccc(O)cc3)c3cccc1c32 | – | – | – | – | 48 | – | 48
O=C(NNC(=O)c1cccs1)c1cccnc1 | – | – | – | – | – | – | ·
O=C(O)/C=C/c1ccc([N+](=O)[O-])o1 | – | – | – | – | – | – | ·
CCc1nc2c(OCCC3CCCCC3)cccn2c1N(C)C(=O)c1ccc(OC)cc1 | · | · | · | – | 44.9 | · | –
CCOc1ccc(NCc2cccn2-c2nnc(N3CCC(C(=O)NCCCN4CCCCC4CC)CC3)s2)cc1 (stereo not drawn) | – | – | – | – | – | – | ·
CCS(=O)(=O)c1ccc2oc(Nc3cccc(OC)c3)nc2c1 | – | – | – | – | – | – | ·
O=S(=O)(/C=C/C=C/S(=O)(=O)c1ccccc1)c1ccccc1 | 88.6 | · | – | – | 69.6 | · | 67.4
Clc1nc(-c2ccccn2)nc2scc(-c3ccccc3)c12 | – | – | – | – | 51.3 | – | –
CC(NC(=O)CCC(=O)NCc1ccc(F)cc1)c1ccccc1 (stereo not drawn) | – | – | – | – | 79.7 | – | –
CCCc1cc(=O)oc2cc(OC(=O)CN3C(=O)NC4(CCCC4)C3=O)ccc12 | 67 | – | – | – | 46 | – | –
CC(OC(=O)C1CCN(S(=O)(=O)c2ccc(C(C)(C)C)cc2)CC1)C(=O)N(C)C1CCCCC1 (stereo not drawn) | – | · | – | – | – | · | ·
CCN1CCN(C(=O)C(N)Cc2ccccc2)CC1 (stereo not drawn) | – | – | – | – | – | – | ·
Oc1ccc(Cl)c2cccnc12 | 65.7 | · | – | – | 42.7 | · | 60.2
c1ccc(CCCNCCCn2cnc3c(OCc4ccccc4)ncnc32)cc1 | – | · | – | – | – | · | ·
CCn1c(SCC(=O)N2CC(C)OC(C)C2)nc2c([nH]c3ccccc32)c1=O (stereo not drawn) | – | – | – | – | – | – | ·
CN(c1ccccc1)c1ccc(/C=C/[N+](=O)[O-])cc1 | · | · | – | – | 71 | · | 63
CN(C)CC1CC/C(=C\c2ccc(O)cc2)C1=O (stereo not drawn) | 86 | · | – | – | 75 | · | 77
CC(=O)Nc1ccc2c(c1)Cc1cc(N3C(=O)C=CC3=O)ccc1-2 | 115 | · | – | – | 99 | · | 72
CCN(CCc1ccccc1)c1ccc2c(c1)C1CC2CCN1Cc1ccccc1 (stereo not drawn) | · | · | – | – | – | · | ·
O=C(c1ccc2c(=O)n3c(nc2c1)CCCCC3)N1CCN(c2ccc(Cl)cc2)CC1 | – | – | – | – | – | – | ·
O=C(Oc1c(Cl)cc(Cl)c2cccnc12)c1ccco1 | · | – | – | – | 45 | – | 70
COc1ccc(C(=O)N/C(=C\c2ccco2)C(=O)OCc2ccco2)cc1 | – | – | – | – | – | – | ·
COc1cc(OC)cc(C(=O)N[C@H](C(=O)NCc2ccc(F)cc2)C(C)C)c1 | – | – | – | – | – | – | ·
SMILES | CCR6 antagonist | APJ antagonist | DAGLB inhibitor | iPSC survival up | CXCR6 block | APJ ag | CXCR6 confirm
S=c1nc(-c2ccccc2)[nH]c2ccc(Br)cc12 | – | – | – | – | 42 | – | –
O=C1C(=C(I)I)c2ccccc2-c2ccccc21 | · | · | – | – | 43.2 | · | –
COc1cc(C(=O)Nc2ccc3c(c2)N(C(=O)CN2CCN(C)CC2)c2ccccc2CC3)cc(OC)c1OC | – | – | – | – | – | – | ·
CCOC(=O)C1=C(C)N=C2SC(C(=O)OC)=CC(=O)N2C1c1cc(OC)c(OC)c(OC)c1 (stereo not drawn) | – | – | – | – | – | – | ·
COc1cccc(OC)c1C(=O)Nc1ccc2nc(C)c(C)nc2c1 | – | – | – | – | 65 | – | –
Clc1ccc(-c2nc3c4ccccc4ccn3c2Cc2ccccc2)cc1 | · | · | – | – | 44 | · | –
COc1ccccc1NCC(=O)c1ccc(C)c(C)c1 | 82 | – | – | – | 52 | – | –
COc1ccc(C(=O)c2sc3nc(C)cc(-c4cccs4)c3c2N)cc1 | – | · | – | – | – | · | ·
Cc1cc(C)cc(N2C(=O)CC(Sc3nnnn3-c3ccccc3)C2=O)c1 (stereo not drawn) | · | – | – | – | 86.8 | – | 74.9
COc1ccccc1C(C)NCC(=O)NC(=O)NCc1ccco1 (stereo not drawn) | – | – | – | – | – | – | ·
COc1cc(C(=O)NC(=S)N(CCC#N)Cc2cccnc2)cc(OC)c1OC | – | – | – | – | – | – | ·
CCNC(=O)C1CCCN(C(=O)c2cccc(OC(F)(F)F)c2)CC1 (stereo not drawn) | · | · | · | – | – | · | ·
COc1ccc(/C=C2/CCC(CN3CCOCC3)C2=O)cc1 (stereo not drawn) | 87 | · | – | – | 70 | · | 70
Cc1ccc(/C(O)=C/C(=O)C(=O)NC23CC4CC(CC(C4)C2)C3)cc1 | 70 | – | – | – | 53 | – | –
Cc1ccc(NC(=S)NNc2ncc(C(F)(F)F)cc2Cl)cc1 | 90.4 | – | – | – | 77.5 | – | 58.2
C=CCOc1cccc(C(=O)/C=C2/C(=O)Nc3ccccc32)c1 | – | – | – | – | – | – | ·
CC(=O)Nc1ccc(S(=O)(=O)Nc2cccc3cccnc23)cc1 | – | – | – | – | – | – | ·
Cc1ccc(NCC(=O)c2ccc(C)cc2)cc1 | 83 | – | – | – | 44 | – | 58
Cc1ccc(CC(=O)NC2CCSC2=O)cc1 (stereo not drawn) | – | – | – | – | – | – | ·
C=C1C(=O)[C@]23C[C@H]1CCC2[C@@]1(C)C(C[C@@H]3O)[C@](C)(C(=O)OC)CC[C@@H]1OC(C)=O (stereo partly drawn) | · | · | · | – | 69 | · | 89
CCCCCCn1cc(CN2CC(N3CCN(CCO)CC3)CS2(=O)=O)nn1 (stereo not drawn) | · | · | · | – | – | · | ·
O=C(COC(=O)c1ccco1)NCCNC(=O)COC(=O)c1ccco1 | – | – | – | – | 35.5 | – | –
N#CC(C#N)=C1C=CC=CN1/C(=C\c1ccco1)C(=O)c1ccccc1 | 100 | · | – | – | 98 | · | 105
Cc1ccc2c(c1)N(CCC(=O)NC1CCCCC1C)C(=O)CO2 (stereo not drawn) | – | – | – | – | – | – | ·
COc1ccc(N2C(=O)c3ccccc3C2=O)cc1 | – | – | – | – | – | – | ·
Cc1ccc(C(=O)COC(=O)CN2C(=O)C3C4C=CC(C4)C3C2=O)cc1[N+](=O)[O-] (stereo not drawn) | – | – | – | – | – | – | ·
